Key:
CNRs = assay: NanoBiT-G-protein dissociation assay for CNRs; format: cell-based, human
human LPA1 = human LPA1 (Homo sapiens, UniProt Q92633); assay: NanoBiT-G-protein dissociation assay; format: cell-based
Summary of the method: (§1)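 Human LPA1 (N-terminal FLAG-tagged, wild type or point mutant) is co-transfected into HEK293T cells with LgBiT-Gαi1, untagged Gβ1 and SmBiT-Gγ2 C68S. After 1 d, cells are resuspended in HBSS with 0.01% fatty-acid-free BSA and loaded with coelenterazine for 2 h.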

human LPA1 W210A mutant = human LPA1 W210A mutant (Homo sapiens, UniProt Q92633, W210A); assay: NanoBiT-G-protein dissociation assay, LPA1 W210A mutant; format: cell-based
Summary of the method: as §1

FFAR4 = biological target: T1, FFAR4 (Homo sapiens, UniProt Q5NUL3); assay: NanoBiT-G-protein dissociation assay for FFAR4; format: cell-based; settings: FFAR4 (b17 prints FFARs)
T1 sequence (Q5NUL3 1-361): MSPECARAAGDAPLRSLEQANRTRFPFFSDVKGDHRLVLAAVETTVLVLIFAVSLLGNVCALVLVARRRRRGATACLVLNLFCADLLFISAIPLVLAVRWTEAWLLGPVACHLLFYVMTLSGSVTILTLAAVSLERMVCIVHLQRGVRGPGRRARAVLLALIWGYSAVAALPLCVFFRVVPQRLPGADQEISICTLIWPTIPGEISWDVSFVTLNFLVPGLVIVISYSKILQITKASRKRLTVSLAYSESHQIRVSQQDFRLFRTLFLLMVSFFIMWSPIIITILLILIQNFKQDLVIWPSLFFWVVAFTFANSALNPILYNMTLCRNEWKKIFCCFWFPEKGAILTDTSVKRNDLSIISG

human LPA1 W271F mutant = human LPA1 W271F mutant (Homo sapiens, UniProt Q92633, W271F); assay: NanoBiT-G-protein dissociation assay, LPA1 W271F mutant; format: cell-based
Summary of the method: as §1

human LPA1 L278A mutant = human LPA1 L278A mutant (Homo sapiens, UniProt Q92633, L278A); assay: NanoBiT-G-protein dissociation assay, LPA1 L278A mutant; format: cell-based
Summary of the method: as §1

Chain of human LPA1 (Q92633 whole entry): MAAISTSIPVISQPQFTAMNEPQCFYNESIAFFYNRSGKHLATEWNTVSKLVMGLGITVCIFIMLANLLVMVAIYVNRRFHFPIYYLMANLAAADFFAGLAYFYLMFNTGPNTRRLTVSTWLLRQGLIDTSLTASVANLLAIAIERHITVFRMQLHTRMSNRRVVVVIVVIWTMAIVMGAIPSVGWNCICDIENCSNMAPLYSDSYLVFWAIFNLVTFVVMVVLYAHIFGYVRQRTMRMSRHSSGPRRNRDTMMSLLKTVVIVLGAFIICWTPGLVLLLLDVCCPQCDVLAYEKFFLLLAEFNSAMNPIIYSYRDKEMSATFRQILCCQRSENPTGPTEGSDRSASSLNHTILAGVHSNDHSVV
Chain of human LPA1 W210A mutant (Q92633 whole entry W210A): as the sequence (Q92633 whole entry) above, with W210A counted along it
Chain of human LPA1 L278A mutant (Q92633 whole entry L278A): as the sequence (Q92633 whole entry) above, with L278A counted along it
Chain of human LPA1 W271F mutant (Q92633 whole entry W271F): as the sequence (Q92633 whole entry) above, with W271F counted along it

EC50 (human LPA1; EC50, WT LPA1): 0.95 nM
Emax relative to LPA (human LPA1; compared with LPA): 1.5 fold
agonistic activity (EC50) relative to LPA (human LPA1; compared with LPA): 20 fold
response of mutant compared with wild type (human LPA1 W210A mutant): responsive
effect on receptor (FFAR4): no activity
response of mutant compared with wild type (human LPA1 W271F mutant): reduction in response
response of mutant compared with wild type (human LPA1 L278A mutant): reduced the activity
SMILES: CCc1oc2c([C@H](CO)N(CC)CC)cccc2c1C [CpY, (2R)-2-(diethylamino)-2-(2-ethyl-3-methyl-benzofuran-7-yl)ethanol]
effect on receptor (CNRs): no activity

From publication PMC11541586 (Communications Biology, 2024)
